The source of these data is PMC6531046 (Bioorganic & medicinal chemistry, 2019).

“Also recorded” adds a separate entry of the source.

Experiment [1] addresses tubulin (Trypanosoma brucei rhodesiense, UniProt P04106+P04107). The experiment can be described thus: Tubulin polymerization in T. brucei cells. In kind it is cell-based. As to conditions: 12 h treatment, different doses, western blot vs DMSO. Summed up: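 Bloodstream-form T. b. brucei Lister 427 (HMI-9, 10% FBS, 37°C, 7.5% CO2) treated 12 h with varying doses in 0.5% DMSO; washed in TDB with protease inhibitors, lysed 5 min at 4°C in Pipes pH 6.8/EGTA/MgCl2/0.15% Triton X-100/glycerol; 15,000 g 30 min spin separated soluble (non-polymerized) supernatant from pellet, RIPA-boiled (polymerized). Equal cell-equivalent fractions blotted with anti-tubulin antibody.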
For orientation: Immunoblotting shows a protein as a band on a membrane.

Experiment [2] concerns T. b. brucei Lister 427 cells. The experiment can be described thus: T. brucei cell viability analysis. In kind it is cell-based, Trypanosoma brucei brucei. As to conditions: IC50 mammalian cells / IC50 T. brucei. Summed up:
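Index is mammalian-cell IC50 divided by T. brucei IC50. Parasite arm: bloodstream-form Lister 427 in HMI-9/10% FBS, 37°C, 7.5% CO2; 5,000 cells, compound with 0.1% DMSO, 48 h; MTS 3 h, A490. Mammalian arm: HEK293 or RAW264.7 in RPMI1640/10% FBS, 3000 cells seeded 24 h, compound 48 h; MTT 3 h, A570. Quadruplicates normalized, dose–response fitted.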

The subject of experiment [3] is T. b. brucei Lister 427 cells. As to conditions: earlier study, cited from earlier work.

Chain of tubulin (P04107 whole entry): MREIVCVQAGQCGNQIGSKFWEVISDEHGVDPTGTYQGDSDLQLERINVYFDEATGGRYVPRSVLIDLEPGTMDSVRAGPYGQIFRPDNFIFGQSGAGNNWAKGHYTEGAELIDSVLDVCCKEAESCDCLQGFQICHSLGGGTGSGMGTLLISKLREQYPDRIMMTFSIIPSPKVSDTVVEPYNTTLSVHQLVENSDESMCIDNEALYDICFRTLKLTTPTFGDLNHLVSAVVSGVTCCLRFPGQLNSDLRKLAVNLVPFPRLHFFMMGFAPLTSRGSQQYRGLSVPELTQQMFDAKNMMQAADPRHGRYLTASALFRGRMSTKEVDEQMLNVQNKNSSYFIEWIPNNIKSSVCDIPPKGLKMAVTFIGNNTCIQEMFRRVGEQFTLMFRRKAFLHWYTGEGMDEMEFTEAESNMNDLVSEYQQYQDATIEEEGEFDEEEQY
Chain of tubulin (P04106 whole entry): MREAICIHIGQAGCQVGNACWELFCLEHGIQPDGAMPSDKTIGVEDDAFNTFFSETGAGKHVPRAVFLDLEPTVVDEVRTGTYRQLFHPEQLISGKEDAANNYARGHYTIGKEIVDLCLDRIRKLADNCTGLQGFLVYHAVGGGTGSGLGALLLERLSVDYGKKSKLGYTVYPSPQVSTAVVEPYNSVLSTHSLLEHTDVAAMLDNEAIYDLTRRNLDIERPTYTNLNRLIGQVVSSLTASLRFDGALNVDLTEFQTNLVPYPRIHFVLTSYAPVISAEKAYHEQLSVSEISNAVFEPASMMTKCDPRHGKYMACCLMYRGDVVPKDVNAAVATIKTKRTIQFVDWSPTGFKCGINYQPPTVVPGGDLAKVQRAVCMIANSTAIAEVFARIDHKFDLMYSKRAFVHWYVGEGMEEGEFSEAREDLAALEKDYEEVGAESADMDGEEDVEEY

Consider `N#Cc1ccc(C(=O)Nc2ccc(NS(=O)(=O)C(F)(F)F)c(F)c2)cc1` [Compound 57, 4-Cyano-N-(3-Fluoro-4-(Trifluoromethylsulfonamido)Phenyl)Benzamide], for which, in experiment [1], the “effect on tubulin polymerization in T. brucei cells” value is on record as “decreased the amount of polymerized tubulin in a dose-dependent manner; also recorded: inhibit the tubulin polymerization in T. brucei cells”.

Regarding `CCS(=O)(=O)Nc1ccc(NC(=O)c2ccc(Cl)c([N+](=O)[O-])c2)cc1Cl` [Compound 39, 4-Chloro-N-(3-Chloro-4-(Ethylsulfonamido)-Phenyl)-3-Nitrobenzamide], in experiment [2], the “selectivity index (mammalian cell line not given)” value is “below 50”.

Take `Cc1cc(NC(=O)c2cc(C(F)(F)F)cc(C(F)(F)F)c2)ccc1NS(C)(=O)=O` [Compound 5, N-(4-(Methylsulfonamido)-3-Methylphenyl)-3,5-Bis(Trifluoromethyl)Benzamide]: in experiment [1], the “effect on tubulin polymerization in T. brucei cells” value is given as “profound effect on tubulin function; also recorded: decreased the amount of polymerized tubulin in a dose-dependent manner; also recorded: inhibit the tubulin polymerization in T. brucei cells”. In experiment [2], the “selectivity index (mammalian cell line not given)” value is recorded as “above 50”.

Take `CCS(=O)(=O)Nc1ccc(NC(=O)c2cc(C(F)(F)F)cc(C(F)(F)F)c2)cc1Cl` [Compound 40, N-(3-Chloro-4-(Ethylsulfonamido)Phenyl)-3,5-Bis(Trifluoromethyl)Benzamide]: the “selectivity index (mammalian cell line not given)” value in experiment [2] is given as “below 50”.

Turning to `Cc1cc(NC(=O)c2cc(C(F)(F)F)cc(C(F)(F)F)c2)ccc1NS(=O)(=O)C(F)(F)F` [Compound 15, N-(3-Methyl-4-Trifluoromethanesulfonylamino-Phenyl)-3,5-Bis-Trifluoromethyl-Benzamide], the selectivity index entry in experiment [3] (IC50 human cell growth / IC50 T. brucei cell growth) was “around 7000”. Also, in experiment [3], the “IC50 to inhibit trypanosomal cell proliferation” value is 70 nM.
